Sampled rows, rich in hits. Any-hit rate of the full collection: about 1.9%.
Rad51 HR inh – blocks human Rad51 in homologous recombination. actives 0.085% (n = 200,000). hRad51 DNA strand exchange, fluorescence dequenching. inhibition, % at 10 µM. Q06609. AID 1385;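 active = inhibition above 40% at the single screening dose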;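 also: 0% = DMSO control wells and 100% = blanks with heterologous ssDNA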
Target sequence (Q06609 whole entry, looked up): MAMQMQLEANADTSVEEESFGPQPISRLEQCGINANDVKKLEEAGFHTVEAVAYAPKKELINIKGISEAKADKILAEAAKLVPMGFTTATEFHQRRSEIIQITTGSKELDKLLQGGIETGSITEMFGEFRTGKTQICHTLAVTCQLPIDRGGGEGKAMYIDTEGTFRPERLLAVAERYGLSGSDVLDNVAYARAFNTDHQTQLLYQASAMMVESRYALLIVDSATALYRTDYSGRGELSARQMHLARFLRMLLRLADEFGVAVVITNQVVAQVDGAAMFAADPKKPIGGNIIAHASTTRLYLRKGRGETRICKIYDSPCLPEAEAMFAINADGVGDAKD
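Material: human Rad51–ssDNA filaments; Probe or stimulus: labelled 47-mer dsDNA for strand exchange; Doses: single 10 µM dose; Incubation: 37 °C 15-min filament assembly, 30-min compound preincubation, 15-min exchange; Technique: FRET fluorescence dequenching, excitation 485 nm, emission 520 nm; Measure: Fluorescence-based percent inhibition, control- and blank-normalised; Benchmarks: plate control and blank wells.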
TAG inh – inhibitors of triacylglycerol accumulation; inhibition, % at 12.5 µM; H9c2 cells, Nile Red lipid (TAG) fluorescence; cells loaded with 200 µM oleic acid; AID 651582; actives 0.66% (n = 230,000);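 active = pattern-corrected inhibition of lipid staining of at least 50% with the nuclear-stain viability signal not falling by more than 50%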;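 also: 0% = DMSO wells and 100% = triacsin C control wells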
ABHD5 PLIN5 PPI – ABHD5-PLIN5 protein interaction inhibition | AID 602281 | inhibition, % at 4 µM | actives 0.78% (n = 360,000) | Split G. princeps luciferase complementation, luminescence, 4 h;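 active = inhibition above the mean inhibition across every tested compound plus 3 SD, cut at about 22% in these data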;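 also: 0% = DMSO only wells and the 100% control is not disclosed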
GAA850 FXN act – frataxin GAA850 promoter activation. activation, % at 6 µM. HEK293 lucGAA850 FXN promoter luciferase reporter, 24 h; percent of 10 µM SAHA response. AID 540364. actives 0.56% (n = 360,000);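 active = activation above the average of all compounds screened plus 3 SD, cutoff fixed separately per campaign, cut at about 7.5% in these data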;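 also: 0% = DMSO wells and 100% = 10 µM SAHA wells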
HIF act – HIF pathway transcriptional activation; actives 0.32% (n = 300,000); U2OS HRE-luciferase reporter, luminescence; normalized: DMSO 0%, desferrioxamine 100%; activation, % at 7.5 µM (by protocol);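 active = mean activation of at least 10% of the iron chelator positive control signal, with at least half of replicates also reaching 10%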
Hsp70 act – transcriptional activators of Hsp70; activation, % at 10 µM; actives 0.04% (n = 200,000); AID 1203; HeLa Hsp70 promoter luciferase reporter, luminescence; scaled: vehicle 0, proteasome-inhibitor control 100%;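 active = activation above the mean across all tested compounds plus 3 SD, cutoff set per campaign, cut at about 5.5% in these data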;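 also: 100% = MG132 at 30 µM as the positive control and 0% = DMSO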
GAA30 counter – GAA30 FXN promoter activation counter-screen. shares compounds with GAA850 FXN act. HEK293 lucGAA30 FXN promoter luciferase, 24 h; DMSO = 0%, 5 µM ipriflavone = 100%. activation, % at 6 µM. actives 66% (n = 1,900). AID 588350;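 active = mean activation above the mean of solvent-only control wells plus 3 SD, cut at about 22% in these data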;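 also: counterscreen of GAA850 promoter hits where activity marks nonselective or luminescence artifacts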
FXN GAA850 conf – GAA850 FXN promoter activation confirmation; actives 86% (n = 1,900); activation, % at 6 µM; shares compounds with GAA850 FXN act; HEK293 lucGAA850 FXN promoter luciferase reporter, 24 h; 100% = activation by SAHA; AID 588351;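 active = mean activation above a set limit taken from the primary screen, cut at about 8% in these data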;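 also: 0% = DMSO wells and 100% = 10 µM SAHA wells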
Active calls of the source: *.

Screening O=C(Nc1cnn(C23CC4CC(CC(C4)C2)C3)c1)c1cnn2cccnc12 returned Rad51 HR inh 0.9, ABHD5 PLIN5 PPI -3.1, GAA850 FXN act 10.2*, HIF act 1.3, Hsp70 act -0.1, GAA30 counter 107.2* and FXN GAA850 conf 42.2*.
O=C(CSc1nc2ccccc2o1)NC1CCCC1 was read as Rad51 HR inh 3.1, TAG inh 16.0, ABHD5 PLIN5 PPI -0.4, GAA850 FXN act 7.6*, HIF act 0.0, Hsp70 act -0.6, GAA30 counter 2.5 and FXN GAA850 conf 2.3.
COc1cccc(-c2nc(NCCN3CCOCC3)c3ccccc3n2)c1O was read as Rad51 HR inh -0.2, TAG inh 9.6, ABHD5 PLIN5 PPI 7.2, GAA850 FXN act -5.2, HIF act -0.2 and Hsp70 act 0.2.
`O=C(Nc1ccc(C(=O)N2CCOCC2)cc1)C1CC1` gave TAG inh 6.8, ABHD5 PLIN5 PPI 1.9 and GAA850 FXN act -2.3.
`O=C(CSc1nnnn1-c1ccc(F)cc1)c1ccc(O)c(O)c1` gave Rad51 HR inh 0.6, TAG inh -3.2, ABHD5 PLIN5 PPI -3.8, GAA850 FXN act 11.6*, HIF act -0.5, Hsp70 act 0.2, GAA30 counter 30.9* and FXN GAA850 conf 17.4*.
CC[C@]12c3[nH]c4ccc(OC)cc4c3CCN1C(=O)C(CC(=O)NCC13CC4CC(CC(C4)C1)C3)C[C@@H]2C(=O)N1CCN(C(=O)C2CC2)CC1 (stereo partly specified) was read as TAG inh 13.0, ABHD5 PLIN5 PPI 7.0, GAA850 FXN act 14.9*, GAA30 counter 23.1* and FXN GAA850 conf 15.1*.
Screening Cc1cc(C(=O)Nc2sc(C)c(-c3ccc(F)cc3)c2C(N)=O)no1 returned Rad51 HR inh 2.2, ABHD5 PLIN5 PPI -5.8, GAA850 FXN act 8.4*, HIF act 2.5, Hsp70 act 0.5, GAA30 counter 105.8* and FXN GAA850 conf 31.0*.
CC(C)CCOP(=O)(c1ccc(N(C)C)cc1)C(O)c1c(Cl)cccc1Cl (stereo unspecified) was read as ABHD5 PLIN5 PPI 1.8, GAA850 FXN act 19.7*, HIF act -0.9, GAA30 counter 26.1* and FXN GAA850 conf 13.5*.
Screening COc1cc(C2c3cc4c(cc3OC(NNC(N)=O)C2C)OCO4)cc(OC)c1OC (stereo unspecified) returned TAG inh 45.6, ABHD5 PLIN5 PPI 8.0 and GAA850 FXN act -0.7.
For COC(=O)CN1C(c2cccc(Cl)c2)=Nc2ccc(Cl)cc2C1c1ccccc1 (stereo unspecified) the results were Rad51 HR inh 2.2, TAG inh 29.9, ABHD5 PLIN5 PPI -12.0, GAA850 FXN act 8.5*, HIF act 0.2, Hsp70 act -0.5, GAA30 counter 38.6* and FXN GAA850 conf 14.6*.
Screening Cc1ccc(OCc2ccc([N+](=O)[O-])cc2)c([N+](=O)[O-])n1 returned TAG inh 3.3, ABHD5 PLIN5 PPI -1.1, GAA850 FXN act 8.4*, HIF act 3.9, GAA30 counter 117.5* and FXN GAA850 conf 34.2*.
`Cc1csc(N2CCCC2c2nc3cc(Cl)c(N4CCCCC4)cc3n2CCOCCO)n1` (stereo unspecified) gave Rad51 HR inh 8.6, TAG inh 15.7, ABHD5 PLIN5 PPI 7.1, GAA850 FXN act 1.1 and HIF act 0.3.
Oc1csc(Cc2nc(-c3ccc(Br)cc3)cs2)n1 was read as Rad51 HR inh 15.8, TAG inh 9.5, ABHD5 PLIN5 PPI -3.4, GAA850 FXN act 7.6*, HIF act 3.0, Hsp70 act -0.4, GAA30 counter 96.1* and FXN GAA850 conf 38.2*.
O=[N+]([O-])c1c(Nc2ccccc2O)cc(Cl)c2nonc12 was read as TAG inh 73.5, ABHD5 PLIN5 PPI 63.3*, GAA850 FXN act 10.8*, HIF act -39.1, GAA30 counter -78.6 and FXN GAA850 conf -7.9.
`Cc1cc(C)n(-c2nc(NCCN(C)C)c3c4c(sc3n2)COC(C)(C)C4)n1` gave TAG inh 46.6, ABHD5 PLIN5 PPI 10.2, GAA850 FXN act 0.0 and HIF act -0.5.
